Test results taken from PMC4372299 (Molecular imaging and biology : MIB : the official …, 2014).

Tests used:
TSPO [1] = target: TSPO (Mus musculus, UniProt P50637); test: Dynamic PET accumulation and displacement of [18F]VUIIS1008 in healthy mice; assay type: in vivo
TSPO [2] = target: T1, TSPO (Rattus norvegicus, UniProt P16257); test: Dynamic PET with compartmental modeling in C6 glioma-bearing rats; assay type: in vivo; conditions: for K1 / k2 / k3 / k4: 2-tissue 4-parameter model, n = 5, Mean ± SEM; for %ID/cc (90 min) / K1/k2 / VT=(K1/k2)(1+k3/k4) / k3/k4 (binding potential): C6-glioma bearing rats n = 5, Mean ± SEM
Method in brief: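 Male Wistar rats (10 weeks, ~300 g) were implanted with 1.0 × 10⁵ C6 cells in the right hemisphere 2 weeks before imaging, then catheterised and localised by T₂ MRI. Radiotracer 1.2 ± 0.2 mCi was given as a jugular bolus for 90-min dynamic PET with CT attenuation correction. Arterial input was TLC metabolite-corrected. Tumour and contralateral-brain TACs were fitted with 1- and 2-tissue models to give K₁–k₄, V_T and BP_ND.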

TSPO [3] = target: T1, TSPO; test: Pre-blocking PET study with non-radioactive VUIIS1008 in C6 glioma-bearing rats; assay type: in vivo; conditions: pre-blocking with VUIIS1008 10 mg/kg, range of 2 rats
Method in brief: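 In C6 glioma-bearing Wistar rats, the non-radioactive ligand (10 mg/kg i.v.) was given 5 min before a radiotracer bolus (1.2 ± 0.2 mCi via jugular catheter). Dynamic PET ran for 60 min with a metabolite-corrected arterial input function. Tumour and contralateral normal-brain TACs were fitted to a 2-tissue, 4-parameter model, and the range from 2 rats is reported.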

TSPO [4] = conditions: cited from earlier work; for enhancement in binding affinity compared to DPA-714: TSPO affinity vs DPA-714
[5] = challenger 10 mg/kg at scan mid-point (30 min)

SMILES: CCc1cc(CC)n2nc(-c3ccc(OCC[18F])cc3)c(CC(=O)N(CC)CC)c2n1 [[^18F]VUIIS1008, 2-(5,7-diethyl-2-(4-(2-[^18F]fluoroethoxy)phenyl)pyrazolo[1,5-a]pyrimidin-3-yl)-N,N-diethylacetamide]
- binding reversibility in healthy, TSPO-rich tissues (TSPO [1]; dynamic PET): reversible binding
- VT ratio between tumor and normal brain (TSPO [2]; C6 glioma-bearing rats): 6.0
- clearance of tracer from plasma (TSPO [2]; C6 glioma-bearing rats, n = 6): cleared rapidly
- K1 (TSPO [2]; normal brain): 0.881 ± 0.392
- k2 (TSPO [2]; normal brain): 2.078 ± 1.666
- k3 (TSPO [2]; normal brain): 0.172 ± 0.070
- k4 (TSPO [2]; normal brain): 0.037 ± 0.004
- %ID/cc (90 min) (TSPO [2]; normal brain): 0.103 ± 0.031 %ID/cc
- K1/k2 (TSPO [2]; normal brain): 0.86 mL/g
- VT=(K1/k2)(1+k3/k4) (TSPO [2]; normal brain): 4.210 ± 1.612
- k3/k4 (binding potential) (TSPO [2]; normal brain): 4.435 ± 1.387
- K1/k2 (TSPO [2]; normal brain, listed as 18F-VUIIS1008): 0.855 ± 0.325 mL/g
- K1 (TSPO [2]; tumor (C6 glioma)): 0.709 ± 0.306
- k2 (TSPO [2]; tumor (C6 glioma)): 0.442 ± 0.101
- k3 (TSPO [2]; tumor (C6 glioma)): 0.113 ± 0.013
- k4 (TSPO [2]; tumor (C6 glioma)): 0.009 ± 0.002
- %ID/cc (90 min) (TSPO [2]; tumor): 0.310 ± 0.051 %ID/cc
- K1/k2 (TSPO [2]; tumor): 1.90 mL/g
- VT=(K1/k2)(1+k3/k4) (TSPO [2]; tumor): 25.224 ± 10.035
- k3/k4 (binding potential) (TSPO [2]; tumor): 12.63
- K1/k2 (TSPO [2]; tumor, listed as 18F-VUIIS1008): 1.902 ± 0.816 mL/g
- k3/k4 (binding potential) (TSPO [2]; tumor, listed as 18F-VUIIS1008): 12.634 ± 1.406
- K1/k2 (TSPO [3]; normal brain): 0.059 – 0.061
- VT=(K1/k2)(1+k3/k4) (TSPO [3]; normal brain): 0.380 – 0.615
- k3/k4 (binding potential) (TSPO [3]; normal brain): 4.888 – 13.507
- K1/k2 (TSPO [3]; tumor): 0.124 – 0.143
- VT=(K1/k2)(1+k3/k4) (TSPO [3]; tumor): 0.618 – 0.767
- k3/k4 (binding potential) (TSPO [3]; tumor): 3.972 – 4.368
- enhancement in binding affinity compared to DPA-714 (TSPO [4]): approximately 36 fold

SMILES: CCc1cc(CC)n2nc(-c3ccc(OCCF)cc3)c(CC(=O)N(CC)CC)c2n1 [VUIIS1008, 2-(5,7-diethyl-2-(4-(2-fluoroethoxy)phenyl)pyrazolo[1,5-a]pyrimidin-3-yl)-N,N-diethylacetamide]
- displacement of [18F]VUIIS1008 from myocardium and lung tissue (TSPO [1]; [5]): rapid and significant displacement
- displacement of [18F]VUIIS1008 from renal tissue (TSPO [1]; [5]): partial displacement
- enhancement in binding affinity compared to DPA-714 (TSPO [4]): 36 fold
- Ki (TSPO [4]; read-out: Ki (binding affinity), TSPO): 0.3 nM
